Activity calls are given as the source filed them.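 How the source made its calls, unless noted: active means mean duplicate potentiation above the buffer control mean plus 5 SD of buffer wells; inactive means the rest.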
System: not listed separately
Experiment: nonspecific flux increase, KCNQ1-free cells – parental CHO cells, counter-screen for KCNQ1 potentiator project (AID 493006;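 active means duplicate-averaged activation above buffer control mean plus 5 SD of those controls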;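 on activation: fluorescence ratio of max minus min over baseline after K+ and Tl+ depolarization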)
Conditions: parental CHO-K1 cells, FluxOR thallium flux, at 10 µM; active compounds read high
Summary of the method: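 Material: parental CHO-K1 cells, FluxOR dye-loaded; Also added: Potassium/thallium depolarization pulse; Schedule: overnight 37 °C plating, 90 min dye, 20 min dark compound; Signal: kinetic FluxOR fluorescence, 10 s baseline, 110 s after stimulus.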

| Structure (SMILES) | activation | outcome |
| --- | --- | --- |
| CC(C)(C)C(=O)NC(=S)NNC(=O)c1ccc(-c2ccccc2)cc1 | 308% (active) |  |
| CCCOc1ccc(C(=O)NNC(=S)NC(=O)c2ccccc2)cc1 | 180% (active) |  |
| OCCN1CCN(Cc2cc(Br)cc(Br)c2O)CC1 |  | inactive |
| O=c1c2cc(Br)ccc2nc(-c2cccc(C(F)(F)F)c2)n1O | 808% (active) |  |
| COc1cc(OC)cc(C(=O)NC(=S)NNC(=O)[C@H]2C[C@@H]2c2ccccc2)c1 |  | inactive |
| Cc1cccc(C(=O)NNC(=S)NC(=O)c2cccs2)c1 | 142% (active) |  |
| CC[C@@H](C(=O)[C@@H](C)[C@@H](O)[C@H](C)CCc1ccc(C)c(O)c1C(=O)O)[C@H]1O[C@](CC)([C@H]2CC[C@](O)(CC)[C@H](C)O2)C[C@@H]1C | 558% (active) |  |
| Cc1occc1C(=O)NNC(=S)NC(=O)COc1ccc(Cl)cc1Cl | 256% (active) |  |
| COc1cc(OC)cc(C(=O)N[C@H](C(=O)OCC(=O)NC(C)c2ccccc2)C(C)C)c1 (stereo partly drawn) |  | inactive |
| CCOc1ccccc1OCC(=O)Nc1cc(S(=O)(=O)N2CCCCC2)ccc1N1CCN(CC)CC1 |  | inactive |
| CCOC(=O)C1=NN(C(=O)c2ccc(C)cc2)C(O)(c2ccc(Cl)cc2)C1 (stereo not drawn) | 630% (active) |  |
| CCCOc1ccc(C(=O)NNC(=S)NC(=O)c2cccs2)cc1 | 139% (active) |  |
| Cc1ccc(NS(=O)(=O)c2ccc(C(=O)N3CC(C)CC(C)C3)cc2)cc1 (stereo not drawn) | 138% (active) |  |
| COC(=O)C1=NN(C(=O)c2cccc(Br)c2)C(O)(c2ccc(Cl)cc2)C1 (stereo not drawn) | 575% (active) |  |
| CC(C)(C)c1cc(CCC(=O)NNC(=S)NC(=O)c2ccccc2)cc(C(C)(C)C)c1O | 188% (active) |  |
| COc1ccccc1C(=O)NNC(=S)NC(=O)c1sc2ccccc2c1Cl | 278% (active) |  |
| O=C1CC(O)(C(F)(F)F)Oc2c1ccc1ccccc21 (stereo not drawn) | 222% (active) |  |
| CCCc1ccc(OCC(=O)NNC(=S)NC(=O)c2ccco2)cc1 | 164% (active) |  |
| CCCOc1ccc(C(=O)NC(=S)NNC(=O)c2c(-c3ccccc3)noc2C)cc1 |  | inactive |
| Cc1cccc(C(=O)NC(=S)NNC(=O)c2cccs2)c1 | 142% (active) |  |
| CC(C)(C)c1ccc(C(=O)NC(=S)NNC(=O)c2cccs2)cc1 | 136% (active) |  |

Molecular target: Potassium voltage-gated channel subfamily KQT member 1 (Homo sapiens) (UniProt P51787)
Sequence (P51787 whole entry, looked up): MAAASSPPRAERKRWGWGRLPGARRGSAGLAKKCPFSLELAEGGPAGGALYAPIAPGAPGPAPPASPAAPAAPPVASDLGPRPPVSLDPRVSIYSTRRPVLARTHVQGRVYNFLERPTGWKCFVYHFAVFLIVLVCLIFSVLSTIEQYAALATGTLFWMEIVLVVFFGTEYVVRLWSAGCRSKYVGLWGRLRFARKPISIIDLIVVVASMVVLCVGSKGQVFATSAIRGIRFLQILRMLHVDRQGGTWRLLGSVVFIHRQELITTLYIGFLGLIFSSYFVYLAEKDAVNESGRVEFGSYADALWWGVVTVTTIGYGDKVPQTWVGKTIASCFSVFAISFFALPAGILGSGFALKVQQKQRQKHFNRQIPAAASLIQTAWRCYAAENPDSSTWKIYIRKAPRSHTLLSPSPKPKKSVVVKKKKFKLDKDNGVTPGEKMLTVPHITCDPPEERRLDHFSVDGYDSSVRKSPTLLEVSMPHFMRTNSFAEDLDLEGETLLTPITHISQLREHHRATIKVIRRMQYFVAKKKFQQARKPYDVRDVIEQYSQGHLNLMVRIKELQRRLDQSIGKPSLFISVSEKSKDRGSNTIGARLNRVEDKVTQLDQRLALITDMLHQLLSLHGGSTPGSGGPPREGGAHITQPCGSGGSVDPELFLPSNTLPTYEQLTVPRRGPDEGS
Experiment: enhancement of KCNQ1 channel thallium flux – FluxOR thallium flux, CHO cells, duplicates, confirmation (AID 493007;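 active means potentiation averaged over duplicate wells exceeding buffer-only control mean by more than 3 SD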;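 on outcome: cells depolarized by a potassium plus thallium sulfate stimulus after compound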)
Conditions: KCNQ1 cell line, FluxOR thallium flux fluorescence, at 10 µM; active compounds read high, % of reference activator effect, buffer zero
Summary of the method: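 System: KCNQ1-expressing CHO cell line; technique: kinetic thallium influx fluorescence with FluxOR dye, 10 s baseline, 110 s post-stimulus; timing: dye 90 min then compound 20 min, both at room temperature; controls: buffer-only wells as 0% and R-L3 activator as 100%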

| Structure (SMILES) | potentiation | outcome |
| --- | --- | --- |
| CC(C)(C)C(=O)NC(=S)NNC(=O)c1ccc(-c2ccccc2)cc1 | 163% (active) |  |
| CCCOc1ccc(C(=O)NNC(=S)NC(=O)c2ccccc2)cc1 | 168% (active) |  |
| OCCN1CCN(Cc2cc(Br)cc(Br)c2O)CC1 |  | inactive |
| O=c1c2cc(Br)ccc2nc(-c2cccc(C(F)(F)F)c2)n1O | 372% (active) |  |
| COc1cc(OC)cc(C(=O)NC(=S)NNC(=O)[C@H]2C[C@@H]2c2ccccc2)c1 | 37.5% (active) |  |
| Cc1cccc(C(=O)NNC(=S)NC(=O)c2cccs2)c1 | 91% (active) |  |
| CC[C@@H](C(=O)[C@@H](C)[C@@H](O)[C@H](C)CCc1ccc(C)c(O)c1C(=O)O)[C@H]1O[C@](CC)([C@H]2CC[C@](O)(CC)[C@H](C)O2)C[C@@H]1C | 149% (active) |  |
| Cc1occc1C(=O)NNC(=S)NC(=O)COc1ccc(Cl)cc1Cl | 259% (active) |  |
| COc1cc(OC)cc(C(=O)N[C@H](C(=O)OCC(=O)NC(C)c2ccccc2)C(C)C)c1 (stereo partly drawn) |  | inactive |
| CCOc1ccccc1OCC(=O)Nc1cc(S(=O)(=O)N2CCCCC2)ccc1N1CCN(CC)CC1 |  | inactive |
| CCOC(=O)C1=NN(C(=O)c2ccc(C)cc2)C(O)(c2ccc(Cl)cc2)C1 (stereo not drawn) | 336% (active) |  |
| CCCOc1ccc(C(=O)NNC(=S)NC(=O)c2cccs2)cc1 | 135% (active) |  |
| Cc1ccc(NS(=O)(=O)c2ccc(C(=O)N3CC(C)CC(C)C3)cc2)cc1 (stereo not drawn) |  | inactive |
| COC(=O)C1=NN(C(=O)c2cccc(Br)c2)C(O)(c2ccc(Cl)cc2)C1 (stereo not drawn) | 318% (active) |  |
| CC(C)(C)c1cc(CCC(=O)NNC(=S)NC(=O)c2ccccc2)cc(C(C)(C)C)c1O | 61% (active) |  |
| COc1ccccc1C(=O)NNC(=S)NC(=O)c1sc2ccccc2c1Cl | 150% (active) |  |
| O=C1CC(O)(C(F)(F)F)Oc2c1ccc1ccccc21 (stereo not drawn) | 71.5% (active) |  |
| CCCc1ccc(OCC(=O)NNC(=S)NC(=O)c2ccco2)cc1 | 79.5% (active) |  |
| CCCOc1ccc(C(=O)NC(=S)NNC(=O)c2c(-c3ccccc3)noc2C)cc1 | 28.5% (active) |  |
| Cc1cccc(C(=O)NC(=S)NNC(=O)c2cccs2)c1 | 75% (active) |  |
| CC(C)(C)c1ccc(C(=O)NC(=S)NNC(=O)c2cccs2)cc1 | 97% (active) |  |

Molecular target: Potassium voltage-gated channel subfamily KQT member 2 (Rattus norvegicus) (UniProt O88943)
Sequence (O88943 whole entry, looked up): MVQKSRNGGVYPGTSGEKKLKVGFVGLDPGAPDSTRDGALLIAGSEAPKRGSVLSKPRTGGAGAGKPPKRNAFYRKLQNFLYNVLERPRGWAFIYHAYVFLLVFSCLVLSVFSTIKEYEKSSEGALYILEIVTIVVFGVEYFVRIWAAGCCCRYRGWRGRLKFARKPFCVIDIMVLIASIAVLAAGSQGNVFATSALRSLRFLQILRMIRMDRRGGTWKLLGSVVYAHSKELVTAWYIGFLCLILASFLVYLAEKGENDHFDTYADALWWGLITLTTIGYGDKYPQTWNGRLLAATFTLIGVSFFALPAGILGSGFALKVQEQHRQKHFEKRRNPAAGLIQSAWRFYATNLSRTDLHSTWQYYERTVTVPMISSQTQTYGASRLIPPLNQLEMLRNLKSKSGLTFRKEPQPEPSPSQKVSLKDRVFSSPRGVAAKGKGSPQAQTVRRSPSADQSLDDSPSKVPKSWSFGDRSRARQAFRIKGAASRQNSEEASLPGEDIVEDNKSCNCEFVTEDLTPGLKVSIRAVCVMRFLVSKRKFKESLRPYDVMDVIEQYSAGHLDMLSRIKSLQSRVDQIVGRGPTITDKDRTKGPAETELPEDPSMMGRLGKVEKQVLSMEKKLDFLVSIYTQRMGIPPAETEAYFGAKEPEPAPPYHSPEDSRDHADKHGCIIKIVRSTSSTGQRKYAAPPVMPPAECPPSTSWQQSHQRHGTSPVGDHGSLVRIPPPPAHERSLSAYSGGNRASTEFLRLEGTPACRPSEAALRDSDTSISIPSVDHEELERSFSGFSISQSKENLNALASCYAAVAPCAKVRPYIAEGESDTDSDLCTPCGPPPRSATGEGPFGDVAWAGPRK
Experiment: KCNQ2 thallium flux enhancement – KCNQ2-CHO-K1 cells, selectivity assay for KCNQ1 potentiator project (AID 493009);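 further: assay conditions were tuned for KCNQ1 rather than KCNQ2 modulators; signal is max minus min fluorescence divided by baseline after thallium stimulus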
Conditions: FluxOR thallium flux fluorescence, at 10 µM; active compounds read high, scaled: buffer 0, activator control 100

| Structure (SMILES) | potentiation | outcome |
| --- | --- | --- |
| CC(C)(C)C(=O)NC(=S)NNC(=O)c1ccc(-c2ccccc2)cc1 | 430% (active) |  |
| CCCOc1ccc(C(=O)NNC(=S)NC(=O)c2ccccc2)cc1 | 318% (active) |  |
| OCCN1CCN(Cc2cc(Br)cc(Br)c2O)CC1 |  | inactive |
| O=c1c2cc(Br)ccc2nc(-c2cccc(C(F)(F)F)c2)n1O | 766% (active) |  |
| COc1cc(OC)cc(C(=O)NC(=S)NNC(=O)[C@H]2C[C@@H]2c2ccccc2)c1 |  | inactive |
| Cc1cccc(C(=O)NNC(=S)NC(=O)c2cccs2)c1 | 226% (active) |  |
| CC[C@@H](C(=O)[C@@H](C)[C@@H](O)[C@H](C)CCc1ccc(C)c(O)c1C(=O)O)[C@H]1O[C@](CC)([C@H]2CC[C@](O)(CC)[C@H](C)O2)C[C@@H]1C | 502% (active) |  |
| Cc1occc1C(=O)NNC(=S)NC(=O)COc1ccc(Cl)cc1Cl | 442% (active) |  |
| COc1cc(OC)cc(C(=O)N[C@H](C(=O)OCC(=O)NC(C)c2ccccc2)C(C)C)c1 (stereo partly drawn) |  | inactive |
| CCOc1ccccc1OCC(=O)Nc1cc(S(=O)(=O)N2CCCCC2)ccc1N1CCN(CC)CC1 |  | inactive |
| CCOC(=O)C1=NN(C(=O)c2ccc(C)cc2)C(O)(c2ccc(Cl)cc2)C1 (stereo not drawn) | 655% (active) |  |
| CCCOc1ccc(C(=O)NNC(=S)NC(=O)c2cccs2)cc1 | 275% (active) |  |
| Cc1ccc(NS(=O)(=O)c2ccc(C(=O)N3CC(C)CC(C)C3)cc2)cc1 (stereo not drawn) |  | inactive |
| COC(=O)C1=NN(C(=O)c2cccc(Br)c2)C(O)(c2ccc(Cl)cc2)C1 (stereo not drawn) | 745% (active) |  |
| CC(C)(C)c1cc(CCC(=O)NNC(=S)NC(=O)c2ccccc2)cc(C(C)(C)C)c1O | 185% (active) |  |
| COc1ccccc1C(=O)NNC(=S)NC(=O)c1sc2ccccc2c1Cl | 287% (active) |  |
| O=C1CC(O)(C(F)(F)F)Oc2c1ccc1ccccc21 (stereo not drawn) | 270% (active) |  |
| CCCc1ccc(OCC(=O)NNC(=S)NC(=O)c2ccco2)cc1 | 216% (active) |  |
| CCCOc1ccc(C(=O)NC(=S)NNC(=O)c2c(-c3ccccc3)noc2C)cc1 |  | inactive |
| Cc1cccc(C(=O)NC(=S)NNC(=O)c2cccs2)c1 | 210% (active) |  |
| CC(C)(C)c1ccc(C(=O)NC(=S)NNC(=O)c2cccs2)cc1 | 188% (active) |  |

Source: PubChem BioAssay
